Results published in ChEMBL document CHEMBL1144782, “Isoindolo[2,1-a]quinoxaline derivatives, novel potent antitumor agents with dual inhibition of tubulin polymerization and topoisomerase I” (2008).

Columns and labels:
TK-10 = assay: Antitumor activity against human TK10 cells; type: functional
Summary of the method: (§1)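 NCI 60-cell-line screen. Parameters were GI50 (50% net growth inhibition), TGI and LC50, each reported as –log molar concentration. Where an effect was not reached within the tested range, the highest tested concentration was used in the calculation.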

SK-OV-3 = assay: Antitumor activity against human SKOV3 cells; type: functional
Summary of the method: (§2)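 Run by the NCI in its in vitro disease-oriented screen of about 60 human tumour cell lines. For each line it reports pGI50 (50% net growth inhibition), pTGI (total growth inhibition) and pLC50 (50% net cell death), each as –log molar concentration. Where an effect was not reached within the tested range, the highest tested concentration was used.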

SW-620 = assay: Antitumor activity against human SW620 cells; type: functional; summary of the method: as §1
SK-MEL-2 = assay: Antitumor activity against human SKMEL2 cells; type: functional; summary of the method: as §2
BT-549 = assay: Antitumor activity against human BT549 cells; type: functional; summary of the method: as §2
M14 = assay: Antitumor activity against human M14 cells; type: functional; summary of the method: as §2
HCT-116 = assay: Antitumor activity against human HCT116 cells; type: functional; summary of the method: as §2
EKVX = assay: Antitumor activity against human EKVX cells; type: functional; summary of the method: as §2
MCF7 [1] = assay: Antitumor activity against human MCF7 cells; type: functional; summary of the method: as §2
KM12 = assay: Antitumor activity against human KM12 cells; type: functional; summary of the method: as §2
HCT-15 = assay: Antitumor activity against human HCT15 cells; type: functional; summary of the method: as §2
OVCAR-8 = assay: Antitumor activity against human OVCAR8 cells; type: functional; summary of the method: as §2
A549 = assay: Antitumor activity against human A549 cells; type: functional; summary of the method: as §2
LOX IMVI = assay: Antitumor activity against human LOXIMVI cells; type: functional; summary of the method: as §2
NCI/ADR-RES = assay: Antitumor activity against human NCI/ADR-RES cells; type: functional; summary of the method: as §2
SF-268 [2] = assay: Cell viability against human SF268 cells at 10 uM; type: functional
[3] = Antitumor activity against human […] cells; type: functional; summary of the method: as §2
MCF7 [4] = assay: Cell viability against human MCF7 cells at 10 uM; type: functional
RPMI-8226 = assay: Antitumor activity against human RPMI8226 cells; type: functional; summary of the method: as §2
A498 = assay: Antitumor activity against human A498 cells; type: functional; summary of the method: as §2
SF-295 = assay: Antitumor activity against human SF295 cells; type: functional; summary of the method: as §2
PC-3 = assay: Antitumor activity against human PC3 cells; type: functional; summary of the method: as §2
MCF7 [5] = assay: Resistance index, Ratio of GI50 for human multidrug-resistant MCF7 cells to GI50 for human MCF7 cells; type: functional
Summary of the method: (§3)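 Growth inhibition by MTT after 72 h incubation. Resistant sublines: LoVoDoxo and MCF-7 MDR were kept in 0.1 µg/mL doxorubicin; CEMVbl-100 was selected against vinblastine. GI50 given as mean ± SEM of three independent experiments. Resistance index is resistant-line GI50 over parental GI50.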

HT-29 = assay: Antitumor activity against human HT29 cells; type: functional; summary of the method: as §2
HOP-62 = assay: Antitumor activity against human HOP62 cells; type: functional; summary of the method: as §2
CCRF-CEM = assay: Growth inhibition of human CEM cells after 72 hrs by MTT assay; type: functional; summary of the method: as §3
786-0 = assay: Antitumor activity against human 786-0 cells; type: functional; summary of the method: as §2
SF-268 [6] = assay: Antitumor activity against human SF268 cells; type: functional; summary of the method: as §2
T47D = assay: Antitumor activity against human T47D cells; type: functional; summary of the method: as §1
ACHN = assay: Antitumor activity against human ACHN cells; type: functional; summary of the method: as §2
NCI-H522 = assay: Antitumor activity against human NCI-H522 cells; type: functional; summary of the method: as §2
Hs-578T = assay: Antitumor activity against human HS578T cells; type: functional; summary of the method: as §2
MCF7 [7] = assay: Growth inhibition of human MCF7 cells after 72 hrs by MTT assay; type: functional; conditions: MCF7, 72 h; summary of the method: as §3
UACC-62 = assay: Antitumor activity against human UACC62 cells; type: functional; summary of the method: as §1
NCI-H23 = assay: Antitumor activity against human NCI-H23 cells; type: functional; summary of the method: as §2
U-251 = assay: Antitumor activity against human U251 cells; type: functional; summary of the method: as §1
CAKI-1 = assay: Antitumor activity against human CAKI1 cells; type: functional; summary of the method: as §2
RXF 393 = assay: Antitumor activity against human RXF393 cells; type: functional; summary of the method: as §2
Tubulin (Sus scrofa) = Tubulin (Sus scrofa) (UniProt P02554+P02550); assay: Inhibition of pig brain tubulin polymerization
OVCAR-4 = assay: Antitumor activity against human OVCAR4 cells; type: functional; summary of the method: as §2
SR = assay: Antitumor activity against human SR cells; type: functional; summary of the method: as §1
[8] = read-out: Log LC50 (the source's name) (converted)

Sequence of Tubulin (Sus scrofa) (P02550 whole entry, looked up): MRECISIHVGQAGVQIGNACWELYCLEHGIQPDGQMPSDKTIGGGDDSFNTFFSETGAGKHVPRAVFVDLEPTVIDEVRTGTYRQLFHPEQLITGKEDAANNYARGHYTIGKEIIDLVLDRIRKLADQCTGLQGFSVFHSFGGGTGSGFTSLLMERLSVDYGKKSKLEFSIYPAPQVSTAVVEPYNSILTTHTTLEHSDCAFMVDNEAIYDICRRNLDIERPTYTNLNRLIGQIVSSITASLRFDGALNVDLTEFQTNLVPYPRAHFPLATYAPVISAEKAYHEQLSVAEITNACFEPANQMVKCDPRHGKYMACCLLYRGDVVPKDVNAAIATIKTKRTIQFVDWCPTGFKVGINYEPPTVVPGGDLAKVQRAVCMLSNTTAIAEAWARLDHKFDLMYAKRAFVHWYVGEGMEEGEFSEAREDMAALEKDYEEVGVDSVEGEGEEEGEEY
Sequence of Tubulin (Sus scrofa) (P02554 whole entry, looked up): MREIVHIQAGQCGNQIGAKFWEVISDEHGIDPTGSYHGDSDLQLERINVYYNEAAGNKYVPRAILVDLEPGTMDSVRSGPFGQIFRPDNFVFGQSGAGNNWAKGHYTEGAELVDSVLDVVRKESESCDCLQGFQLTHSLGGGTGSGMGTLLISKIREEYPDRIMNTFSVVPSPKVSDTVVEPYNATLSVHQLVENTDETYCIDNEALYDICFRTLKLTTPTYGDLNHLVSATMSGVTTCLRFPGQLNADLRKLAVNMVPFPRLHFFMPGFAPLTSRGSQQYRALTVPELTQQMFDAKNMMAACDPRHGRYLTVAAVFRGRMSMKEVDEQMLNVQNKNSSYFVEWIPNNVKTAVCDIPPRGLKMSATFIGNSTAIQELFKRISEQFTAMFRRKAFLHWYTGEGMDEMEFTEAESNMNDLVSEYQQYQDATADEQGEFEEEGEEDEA

Cc1cccc2c1[nH]c(=O)c1c3ccccc3cn21
GI50 (TK-10): 26.9 µM
CC50 (TK-10; [8]): > 100 µM
TGI (TK-10; read-out: pTGI (converted)): 87.1 µM
GI50 (SK-OV-3): 27.5 µM
LC50 (50% net cell kill) (SK-OV-3): > 100 µM
TGI (SK-OV-3; read-out: pTGI (converted)): > 100 µM
GI50 (SW-620): 5.75 µM
CC50 (SW-620; [8]): 42.7 µM
TGI (SW-620; read-out: pTGI (converted)): 17.8 µM
GI50 (SK-MEL-2): 14.5 µM
LC50 (SK-MEL-2): > 100 µM
TGI (SK-MEL-2; read-out: pTGI (converted)): > 100 µM
GI50 (BT-549): 12 µM
LC50 (50% net cell kill) (BT-549): > 100 µM
TGI (BT-549; read-out: pTGI (converted)): 58.9 µM
GI50 (M14): 12.6 µM
CC50 (M14; [8]): 77.6 µM
TGI (M14; read-out: pTGI (converted)): 30.9 µM
GI50 (HCT-116): 2.69 µM
LC50 (HCT-116): 33.9 µM
TGI (HCT-116; read-out: pTGI (converted)): 11.7 µM
GI50 (EKVX): 5.62 µM
LC50 (50% net cell kill) (EKVX): > 100 µM
TGI (EKVX; read-out: pTGI (converted)): 44.7 µM
GI50 (MCF7 [1]): < 0.01 µM
LC50 (50% net cell kill) (MCF7 [1]): 39.8 µM
TGI (MCF7 [1]; read-out: pTGI (converted)): 12.6 µM
GI50 (KM12): 3.39 µM
LC50 (50% net cell death) (KM12): > 100 µM
TGI (KM12; read-out: pTGI (converted)): 22.9 µM
GI50 (HCT-15): 5.25 µM
CC50 (HCT-15; [8]): > 100 µM
TGI (HCT-15; read-out: pTGI (converted)): 31.6 µM
GI50 (OVCAR-8): 3.55 µM
LC50 (50% net cell death) (OVCAR-8): > 100 µM
TGI (OVCAR-8; read-out: pTGI (converted)): > 100 µM
GI50 (A549): 5.01 µM
CC50 (A549; [8]): > 100 µM
TGI (A549; read-out: pTGI (converted)): > 100 µM
GI50 (LOX IMVI): 6.17 µM
LC50 (50% net cell kill) (LOX IMVI): 42.7 µM
TGI (LOX IMVI; read-out: pTGI (converted)): 18.2 µM
GI50 (NCI/ADR-RES): 12 µM
LC50 (NCI/ADR-RES): > 100 µM
TGI (NCI/ADR-RES; read-out: pTGI (converted)): 34.7 µM
Activity (SF-268 [2]): 55%
GI50 [3]: 2.4 µM
LC50 [3]: > 100 µM
TGI ([3]; read-out: pTGI (converted)): 17.4 µM
Activity (MCF7 [4]): 27%
GI50 (RPMI-8226): 2 µM
CC50 (RPMI-8226; [8]): 60.3 µM
TGI (RPMI-8226; read-out: pTGI (converted)): 7.08 µM
GI50 (A498): 16.2 µM
CC50 (A498; [8]): > 100 µM
TGI (A498; read-out: pTGI (converted)): 41.7 µM
GI50 (SF-295): 2.63 µM
CC50 (SF-295; [8]): > 100 µM
TGI (SF-295; read-out: pTGI (converted)): 25.1 µM
GI50 (PC-3): 3.89 µM
LC50 (50% net cell death) (PC-3): > 100 µM
TGI (PC-3; read-out: pTGI (converted)): 44.7 µM
RatioGI50 (MCF7 [5]): 2.2
GI50 (HT-29): 2.19 µM
LC50 (HT-29): 36.3 µM
TGI (HT-29; read-out: pTGI (converted)): 13.2 µM
GI50 (HOP-62): 3.55 µM
LC50 (50% net cell death) (HOP-62): 51.3 µM
TGI (HOP-62; read-out: pTGI (converted)): 15.1 µM
GI50 (CCRF-CEM): 2.9 µM
GI50 (786-0): 5.89 µM
CC50 (786-0; [8]): > 100 µM
TGI (786-0; read-out: pTGI (converted)): 32.4 µM
GI50 (SF-268 [6]): 3.02 µM
CC50 (SF-268 [6]; [8]): 75.9 µM
TGI (SF-268 [6]; read-out: pTGI (converted)): 8.51 µM
GI50 (T47D): 11.5 µM
LC50 (T47D): > 100 µM
TGI (T47D; read-out: pTGI (converted)): 49 µM
GI50 (ACHN): 4.07 µM
LC50 (50% net cell kill) (ACHN): > 100 µM
TGI (ACHN; read-out: pTGI (converted)): 22.4 µM
GI50 (NCI-H522): 6.46 µM
CC50 (NCI-H522; [8]): > 100 µM
TGI (NCI-H522; read-out: pTGI (converted)): 64.6 µM
GI50 (Hs-578T): 21.9 µM
CC50 (Hs-578T; [8]): > 100 µM
TGI (Hs-578T; read-out: pTGI (converted)): 64.6 µM
GI50 (MCF7 [7]): 3.7 µM
GI50 (UACC-62): 6.92 µM
LC50 (UACC-62): 95.5 µM
TGI (UACC-62; read-out: pTGI (converted)): 28.2 µM
GI50 (NCI-H23): 17.4 µM
LC50 (50% net cell kill) (NCI-H23): 87.1 µM
TGI (NCI-H23; read-out: pTGI (converted)): 38.9 µM
GI50 (U-251): 6.61 µM
CC50 (U-251; [8]): 45.7 µM
TGI (U-251; read-out: pTGI (converted)): 19.5 µM
GI50 (CAKI-1): 2.19 µM
LC50 (CAKI-1): > 100 µM
TGI (CAKI-1; read-out: pTGI (converted)): 8.71 µM
GI50 (RXF 393): 9.12 µM
CC50 (RXF 393; [8]): > 100 µM
TGI (RXF 393; read-out: pTGI (converted)): 38 µM
Activity (Tubulin (Sus scrofa)): > 10 µM
GI50 (OVCAR-4): 6.76 µM
LC50 (50% net cell kill) (OVCAR-4): > 100 µM
TGI (OVCAR-4; read-out: pTGI (converted)): > 100 µM
GI50 (SR): 1.55 µM
LC50 (SR): 12.6 µM
TGI (SR; read-out: pTGI (converted)): 4.17 µM
